Assay results: ChEMBL document CHEMBL1154317, “Discovery of a potent, metabolically stabilized resorcylic lactone as an anti-inflammatory lead” (Bioorg Med Chem Lett, 2009)
The source made the active and inactive calls. The rule behind the calls is not given here.

Legend:
[1] = Clearance in BALB/c mouse at 3 mg/kg, iv; format: ADME, organism-based; parameters: dose 3 mg/kg, route intravenous; details: in vivo
How it was run: (§1)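 Single intravenous dose given to BALB/c mice. Parent drug levels were measured in plasma over time after dosing. CL, VDss, t1/2 and AUC were derived from these plasma levels. AUC is reported normalised to dose, […].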

[2] = organism: Mus musculus; assay: Antiinflammatory activity in mouse assessed as inhibition of LPS-induced IL6 production; format: functional, organism-based
How it was run: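 Mice given compound together with LPS by tail-vein injection in 10% cyclodextrin. Blood collected 3 h later and plasma IL-6 measured by ELISA. Mean with SEM, n = 6-8. Compared against the LPS-treated control group by Dunnett's post hoc test, P<0.05.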

[3] = tested on: THP-1; assay: Antiinflammatory activity in human THP1 cells assessed as inhibition of LPS-induced TNFalpha production by PLAP reporter assay; format: functional, cell-based
How it was run: (§2)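 Stably transfected PLAP reporter lines (TNFα-promoter/5'-UTR-PLAP in THP-1-33; β-actin-promoter-PLAP in B164), kept in RPMI1640 with 10% heat-inactivated endotoxin-free FBS and G418 1 mg/mL. Seeded at 1.0×10^4 cells/well, preincubated with compound 30 min, then stimulated with LPS 100 ng/ml (E. coli 0127:B08 or 011:B4). After 24-48 h, supernatant alkaline phosphatase activity read; IC50 reported.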

[4] = Half life in BALB/c mouse at 3 mg/kg, iv; format: ADME, organism-based; parameters: route intravenous, dose 3 mg/kg; details: in vivo; how it was run: as §1
[5] = tested on: Mus musculus; assay: Normalised AUC in BALB/c mouse at 3 mg/kg, iv; format: ADME, organism-based; parameters: dose 3 mg/kg, route intravenous; details: in vivo; how it was run: as §1
[6] = Antiinflammatory activity in human B164 cells assessed as inhibition of LPS-induced Actin production by PLAP reporter assay; format: functional, cell-based; how it was run: as §2
[7] = Volume of distribution at steady state in BALB/c mouse at 3 mg/kg, iv; format: ADME, organism-based; parameters: dose 3 mg/kg, route intravenous; details: in vivo, read-out: Vdss; how it was run: as §1
[8] = Metabolic stability in mouse plasma after 2 hrs; format: ADME, cell-free; details: read-out: Stability
How it was run: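 Compound at 50 μg/ml or 50 μM in freshly prepared heparinized mouse blood, incubated at 37 °C for 0, 30 and 120 min. Each sample extracted with MeOH containing 0.2% perchloric acid. Analyzed by reverse-phase HPLC, 30% acetonitrile in KH2PO4 buffer pH 3.5. Parent peak area at each time expressed as % of the 0 min area.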

[9] = tested on: U-937; assay: Antiinflammatory activity in human U937 cells assessed as inhibition of LPS-induced TNFalpha production by ELISA; format: functional, cell-based
[10] = tested on: U-937; assay: Antiinflammatory activity in human U937 cells assessed as inhibition of LPS-induced Actin production by ELISA; format: functional, cell-based

Compound | IC50 [3] [nM] | IC50 [6] [nM] | also measured
COc1cc(O)c2c(c1)/C=C/C[C@H](O)[C@H](O)C(=O)/C=C\C[C@@H](C)OC2=O | 1050 | 7060 | –
COc1cc(O)c2c(c1)/C=C/C[C@H](O)[C@H](O)C(=O)/C=C\C[C@H](c1ccccc1)OC2=O | 3690 | 4410 | –
COc1cc(O)c2c(c1)/C=C/C[C@H](O)[C@H](O)C(=O)C1CC1OC2=O (stereo not given in full) | > 10000 | > 10000 | –
COc1cc(O)c2c(c1)/C=C/C[C@H](O)[C@H](O)/C=C\[C@H](C)[C@@H](C)OC2=O | > 10000 | > 10000 | –
COc1cc(O)c2c(c1)/C=C/C[C@H](O)[C@H](O)C(=O)/C=C\C[C@H](C)OC2=O | 11 | 2370 | clearance [1]: 710 mL/min/kg; half-life [4]: 0.05 h; AUC/dose [5]: 23.8 ng·h/mL/(mg/kg); Vd [7]: 3.3 L/kg; remaining at 2 h [8]: 2%
COc1cc(O)c2c(c1)/C=C/C[C@H](O)[C@H](O)/C=C\[C@@H](CC(F)(F)F)[C@H](C)OC2=O | 9000 | > 10000 | –
COc1cc(O)c2c(c1)/C=C/C[C@H](O)[C@H](O)C(=O)/C=C\[C@H]1CCC[C@H]1OC2=O | 4000 | > 30000 | remaining at 2 h [8]: 34%
COc1cc(O)c2c(c1)/C=C/C[C@@H](O)[C@@H](O)C(=O)/C=C\C[C@@H](C)OC2=O | 2620 | 4980 | –
COc1cc(O)c2c(c1)/C=C/C[C@H](O)[C@H](O)/C=C\[C@@H](Cc1ccccc1)[C@H](C)OC2=O | > 10000 | > 10000 | –
COc1cc(O)c2c(c1)/C=C/C[C@H](O)[C@H](O)C(=O)/C=C\C[C@H](C(F)(F)F)OC2=O | 31 | 1330 | –
CC[C@@H]1C/C=C\C(=O)[C@@H](O)[C@@H](O)C/C=C/c2cc(OC)cc(O)c2C(=O)O1 | 5210 | 8470 | –
COc1cc(O)c2c(c1)/C=C/C[C@H](O)[C@H](O)/C=C\C(C)(C)COC2=O | > 10000 | > 10000 | –
CC[C@@H]1/C=C\[C@@H](O)[C@@H](O)C/C=C/c2cc(OC)cc(O)c2C(=O)O[C@H]1C | – | – | inhibition [9]: inactive; inhibition [10]: inactive

Further molecules by falling IC50 [3], results first:

IC50 [3] [nM] | IC50 [6] [nM] | Compound | also measured
1140 | > 10000 | COc1cc(O)c2c(c1)/C=C/C[C@H](O)[C@H](O)/C=C\[C@H](C)[C@H](C)OC2=O | –
888 | > 10000 | COc1ccc(CO[C@@H]2/C=C\C(=O)[C@@H](O)[C@@H](O)C/C=C/c3cc(OC)cc(O)c3C(=O)O[C@H]2C)cc1 | –
667 | 3000 | COc1cc(O)c2c(c1)/C=C/C[C@H](O)[C@H](O)C(=O)/C=C\[C@@H]1CCC[C@@H]1OC2=O | remaining at 2 h [8]: 77%
259 | > 10000 | COc1cc(O)c2c(c1)/C=C/C[C@H](O)[C@H](O)/C=C\[C@@H](C)CNC2=O | –
239 | 7600 | COc1cc(O)c2c(c1)/C=C/C[C@H](O)[C@H](O)C(=O)/C=C\[C@H](OC)[C@H](C)OC2=O | remaining at 2 h [8]: 25%
203 | > 10000 | COc1cc(O)c2c(c1)/C=C/C[C@H](O)[C@H](O)/C=C\[C@@H](C)COC2=O | –
200 | > 10000 | COc1cc(O)c2c(c1)/C=C/C[C@H](O)[C@H](O)/C=C(\F)[C@@H](C)[C@H](C)NC2=O | –
136 | > 10000 | COc1cc(O)c2c(c1)/C=C/C[C@H](O)[C@H](O)C(=O)/C=C\[C@@H](C)[C@H](C)OC2=O | clearance [1]: 91.8 mL/min/kg; inhibition [2]: Active; half-life [4]: 3.44 h; AUC/dose [5]: 181 ng·h/mL/(mg/kg); Vd [7]: 1.69 L/kg; remaining at 2 h [8]: > 80%
69 | 2800 | COc1cc(O)c2c(c1)/C=C/C[C@H](O)[C@H](O)C(=O)/C=C\CCOC2=O | –
59 | 2440 | CC[C@H]1C/C=C\C(=O)[C@@H](O)[C@@H](O)C/C=C/c2cc(OC)cc(O)c2C(=O)O1 | –
